# Experimental data taken from ChEMBL document CHEMBL2390837, “Synthesis, cytotoxic activity and DNA-interaction studies of novel anthraquinone-thiosemicarbazones with tautomerizable methylene group” (Eur J Med Chem, 2013).
# The source made the active and inactive calls. The rule behind the calls is not given here.
# What was measured:
# [1] = system: Radical scavenging activity; experiment: Antioxidant activity assessed as DPPH radical scavenging activity after 30 mins by spectrophotometric analysis; format: functional
# Procedure, shortened: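 Test solutions at 8–1000 μM in methanol mixed 1:1 by volume with 200 μM DPPH in methanol, kept 30 min in the dark at room temperature. Absorbance read at 517 nm against blanks without DPPH. Percent scavenging = (A_DPPH − A_sample)/A_DPPH × 100. IC50 (concentration halving DPPH absorbance) read from a plot of % versus concentration. Ascorbic acid and BHT used as standards.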
# HeLa [2] = experiment: Induction of apoptosis in human HeLa cells at IC90 after 24 hrs by propidium iodide staining-based FACS flow cytometric analysis in presence of caspase-8 inhibitor Z-IETD-FMK; format: functional, cell-based
# A549 = experiment: Cytotoxicity against human A549 cells after 72 hrs by MTT assay; format: functional, cell-based; settings: A549, 72 h
# Procedure, shortened: (§1)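 Cells seeded in 96-well plates: HeLa 2000, MDA-MB-361 7000, MDA-MB-453 3000, K562, A549 and MRC-5 5000 per well. Compounds added at 5–100 μM (final), DMSO ≤0.5%, in RPMI-1640 with 10% FBS. Added after 24 h, except K562 at 2 h after seeding. Exposure 72 h, then MTT 4 h at 37 °C, SDS solubilization, A570 read. IC50 is the mean ± SD of three independent experiments.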
# HeLa [3] = experiment: Cell cycle arrest in human HeLa cells assessed as accumulation at subG1 phase at IC50 after 24 hrs by propidium iodide staining-based FACS flow cytometric analysis (reference value: 9.10%); format: functional
# HeLa [4] = experiment: Cell cycle arrest in human HeLa cells assessed as accumulation at S phase at 2 times IC50 after 24 hrs by propidium iodide staining-based FACS flow cytometric analysis (reference value: 16.22%); format: functional
# Escherichia coli = experiment: Induction of Escherichia coli XL1 blue pUC18 DNA cleavage assessed as conversion of supercoiled DNA to relaxed circular DNA at 2 mM after 90 mins by agarose gel electrophoresis
# Procedure, shortened: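 Supercoiled pUC18 (262 ng, from E. coli XL1 blue) incubated with 2 mM compound in 20 μL of 40 mM bicarbonate buffer pH 8.4 at 37 °C for 90 min. Reaction stopped with loading buffer. Analyzed on 1% agarose in TAE pH 8.24 at 80 V and stained with ethidium bromide (0.5 µg/mL).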
# HeLa [5] = experiment: Cell cycle arrest in human HeLa cells assessed as accumulation at subG1 phase at 2 times IC50 after 24 hrs by propidium iodide staining-based FACS flow cytometric analysis (reference value: 9.10%); format: functional
# HeLa [6] = experiment: Cell cycle arrest in human HeLa cells assessed as accumulation at G2/M phase at IC50 after 24 hrs by propidium iodide staining-based FACS flow cytometric analysis (reference value: 21.66%); format: functional
# HeLa [7] = experiment: Cytotoxicity against human HeLa cells after 72 hrs by MTT assay; format: functional, cell-based; procedure, shortened: as §1
# MDA-MB-361 = experiment: Cytotoxicity against human MDA-MB-361 cells after 72 hrs by MTT assay; format: functional, cell-based; settings: MDA-MB-361, 72 h; procedure, shortened: as §1
# HeLa [8] = experiment: Cell cycle arrest in human HeLa cells assessed as accumulation at G1 phase at 2 times IC50 after 24 hrs by propidium iodide staining-based FACS flow cytometric analysis (reference value: 51.97%); format: functional
# HeLa [9] = experiment: Cell cycle arrest in human HeLa cells assessed as accumulation at G1 phase at IC50 after 24 hrs by propidium iodide staining-based FACS flow cytometric analysis (reference value: 51.97%); format: functional
# MRC5 = experiment: Cytotoxicity against human MRC5 cells after 72 hrs by MTT assay; format: cell-based; settings: MRC5, 72 h; procedure, shortened: as §1
# DNA [10] = experiment: Binding affinity to calf thymus DNA at 20 to 80 uM after 1.5 hrs by UV-vis spectrophotometric analysis; format: nucleic-acid assay; settings: Bos taurus
# Procedure, shortened: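 UV–Vis spectra (200–800 nm, 1 cm cells) of compound at 20, 40, 60 or 80 μM, with or without 0.12 mM CT-DNA. CT-DNA was dissolved in 10 mM Tris-HCl pH 7.9. Mixtures were in 40 mM bicarbonate buffer pH 8.4, incubated 1.5 h at 37 °C with occasional vortexing.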
# HeLa [11] = experiment: Cell cycle arrest in human HeLa cells assessed as accumulation at G2/M phase at 2 times IC50 after 24 hrs by propidium iodide staining-based FACS flow cytometric analysis (reference value: 21.66%); format: functional
# DNA [12] = experiment: Binding affinity to calf thymus DNA after 1.5 hrs by spectroscopic titration; format: nucleic-acid assay; settings: Bos taurus
# Procedure, shortened: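 Absorbance titration in 40 mM bicarbonate buffer pH 8.4. Compound held fixed at 40 μM, CT-DNA varied at (0.2–1.6) × 10⁻⁴ M. Mixtures incubated 1.5 h at 37 °C, then UV–Vis spectra recorded from 200 to 800 nm. K_B taken from a plot of [DNA]/(εA − εF) versus [DNA].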
# MDA-MB-453 = experiment: Cytotoxicity against human MDA-MB-453 cells after 72 hrs by MTT assay; format: functional, cell-based; settings: MDA-MB-453, 72 h; procedure, shortened: as §1
# HeLa [13] = experiment: Cell cycle arrest in human HeLa cells assessed as accumulation at S phase at IC50 after 24 hrs by propidium iodide staining-based FACS flow cytometric analysis (reference value: 16.22%); format: functional
# HeLa [14] = experiment: Induction of apoptosis in human HeLa cells at IC90 after 24 hrs by propidium iodide staining-based FACS flow cytometric analysis in presence of caspase-3 inhibitor Z-DEVD-FMK; format: functional, cell-based
# HeLa [15] = experiment: Induction of apoptosis in human HeLa cells at IC90 after 24 hrs by propidium iodide staining-based FACS flow cytometric analysis in presence of caspase-9 inhibitor Z-LEHD-FMK; format: functional, cell-based
# K562 = experiment: Cytotoxicity against human K562 cells after 72 hrs by MTT assay; format: functional, cell-based; settings: K562, 72 h; procedure, shortened: as §1
# HeLa [16] = experiment: Cell cycle arrest in human HeLa cells assessed as accumulation at subG1 phase after 24 hrs by propidium iodide staining-based FACS flow cytometric analysis; format: functional
SMILES,IC50 [1],Activity (HeLa [2]),IC50 (A549),Activity (HeLa [3]),Activity (HeLa [4]),Activity (Escherichia coli),Activity (HeLa [5]),Activity (HeLa [6]),IC50 (HeLa [7]),IC50 (MDA-MB-361),Activity (HeLa [8]),Activity (HeLa [9]),IC50 (MRC5),Activity (DNA [10]),Activity (HeLa [11]),IC50 (MDA-MB-453),Activity (HeLa [13]),Activity (HeLa [14]),Activity (HeLa [15]),IC50 (K562),also measured
CCOC(=O)/C(CC(=O)c1cccc2c1C(=O)c1ccccc1C2=O)=N/NC(N)=S,20.5 µM,Active,29 µM,Active,Active,inactive,Active,Active,14.4 µM,30.7 µM,Active,Active,36.2 µM,Active,Active,13.6 µM,Active,Active,Active,7.99 µM,Kb (DNA [12]): 0.55 ×10⁹ /M
CCOC(=O)/C(CC(=O)c1cccc2c1C(=O)c1ccccc1C2=O)=N\Nc1ccccc1,–,–,40 µM,–,–,–,–,–,40 µM,40 µM,–,–,40 µM,–,–,40 µM,–,–,–,40 µM,–
CCOC(=O)/C(CC(=O)c1cccc2c1C(=O)c1ccccc1C2=O)=N\NC(=S)Nc1ccc(C)cc1,41 µM,Active,22.5 µM,Active,Active,inactive,Active,Active,21 µM,32.6 µM,Active,Active,30.3 µM,Active,Active,11.3 µM,Active,Active,Active,3.97 µM,Kb (DNA [12]): 2.91 ×10⁹ /M
O=C1O[C@H]([C@@H](O)CO)C(O)=C1O [ASCORBIC ACID],15.9 µM,–,–,–,–,–,–,–,–,–,–,–,–,–,–,–,–,–,–,–,–
CCOC(=O)/C(=C/C(=O)c1cccc2c1C(=O)c1ccccc1C2=O)Nc1ccccc1,–,–,100 µM,–,–,–,–,–,100 µM,100 µM,–,–,100 µM,–,–,100 µM,–,–,–,100 µM,–
CCOC(=O)/C(CC(=O)c1cccc2c1C(=O)c1ccccc1C2=O)=N\NC(=S)NCc1cccnc1,46.9 µM,Active,23.4 µM,Active,Active,inactive,Active,Active,18.1 µM,50.5 µM,Active,Active,13.6 µM,Active,Active,17.7 µM,Active,Active,Active,2.17 µM,–
CCOC(=O)/C(CC(=O)c1cccc2c1C(=O)c1ccccc1C2=O)=N\NC(=S)NCc1ccco1,35.8 µM,Active,22.6 µM,Active,Active,inactive,Active,Active,19 µM,47.8 µM,Active,Active,38.6 µM,Active,Active,19.4 µM,Active,Active,Active,2.63 µM,–
Cc1cc(C(C)(C)C)c(O)c(C(C)(C)C)c1 [BUTYLATED HYDROXYTOLUENE],33.9 µM,–,–,–,–,–,–,–,–,–,–,–,–,–,–,–,–,–,–,–,–
CCOC(=O)/C(CC(=O)c1cccc2c1C(=O)c1ccccc1C2=O)=N\NC(=S)NCc1cccs1,66.5 µM,Active,12.9 µM,28.61%,13.79%,inactive,36.27%,15.34%,8.25 µM,25.4 µM,40.07%,32.36%,24.4 µM,Active,3.79%,13.5 µM,20.62%,Active,Active,2.8 µM,Activity (HeLa [16]): Dose-dependent effect
CCOC(=O)/C(CC(=O)c1cccc2c1C(=O)c1ccccc1C2=O)=N\NC(=S)Nc1ccccc1,26.2 µM,Active,9.89 µM,11.21%,19.4%,inactive,23.74%,24.11%,8.19 µM,6.61 µM,44.72%,44.66%,11.8 µM,Active,7.61%,6.91 µM,17.82%,Active,Active,3.59 µM,Kb (DNA [12]): 9.3 ×10⁹ /M; Activity (HeLa [16]): Dose-dependent effect
CCCCNC(=S)N/N=C(/CC(=O)c1cccc2c1C(=O)c1ccccc1C2=O)C(=O)OCC,25.8 µM,Active,19.6 µM,Active,Active,inactive,Active,Active,10.9 µM,30.8 µM,Active,Active,21.1 µM,Active,Active,11.5 µM,Active,Active,Active,3.8 µM,–
CC[n+]1c(-c2ccccc2)c2cc(N)ccc2c2ccc(N)cc21,–,–,–,–,–,–,–,–,–,–,–,–,–,–,–,–,–,–,–,–,Kb (DNA [12]): 7 ×10⁷ /M
CCOC(=O)/C(CC(=O)c1cccc2c1C(=O)c1ccccc1C2=O)=N\NC(=S)NC1CCCCC1,16.4 µM,Active,13.9 µM,Active,Active,inactive,Active,Active,9.15 µM,32.6 µM,Active,Active,13.6 µM,Active,Active,4.64 µM,Active,Active,Active,2.35 µM,–
